According to ChEMBL document CHEMBL5724801, “EUbOPEN Chemogenomics Library - Multiplex” (2024):
“And” between values parts separate entries of the source, which are not always exact repeats. Equal entries are not always repeated.

What follows are molecules tested on HEK-293T (assay: Multiplex assay against HEK293T). Conditions: human, 12 h, 1 µM, compound concentration 1 uM.
Format: toxicity, cell-based
Outline: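 Phenotypes for tubulin, mitochondrial mass and membrane permeability are expressed as per cents of healthy-nucleus cells. Cells were stained live at seeding with Hoechst33342, BioTracker Green Microtubule Cytoskeleton Dye, MitoTracker Red and Annexin V Alexa Fluor 680, then imaged after compound addition on a CQ1 microscope at 37°C and 5% CO2. Machine-learning gating in CellPathfinder separated Hoechst high-intensity objects from normal cells, divided normal cells by nuclear state (healthy, pyknosed, fragmented) and divided pyknosed cells into mitotic or apoptotic.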
For `Cc1ccc(OCC(O)C(C)NC(C)C)c2c1CCC2.Cl` (stereo unspecified), the “Population Apoptotic (%)” value was 34% and 45%, the “Population Fragmented Nuclei (%)” value was 6% and 5% and the “Population Healthy Nuclei (%)” value was 81% and 84%. For the same molecule, the “Population Hoechst High Intensity Objects (%)” value was 5%, the “Population Membrane Permeable-Phenotype (%)” value was 0% and the “Population Mitochondria Different-Phenotype (%)” value was 54% and 65%. The “Population Mitotic Cells (%)” value was 65% and 54%, the “Population Normal (%)” value was 94% and the “Population Pyknosed Nuclei (%)” value was 12% and 10%. For the same molecule, the “Population Tubulin-Different-Phenotype (%)” value was 40% and 22% and the “Total Cell Count” value was 409 and 360. `Cc1cnc(-c2cc(N3CCN(C(=O)CCS(C)(=O)=O)CC3)ncc2Cl)c(C)c1` was tested, and the “Population Apoptotic (%)” value was 29% and 42%, the “Population Fragmented Nuclei (%)” value was 6% and the “Population Healthy Nuclei (%)” value was 76% and 75%. The “Population Hoechst High Intensity Objects (%)” value was 4% and 9%, the “Population Membrane Permeable-Phenotype (%)” value was 0% and the “Population Mitochondria Different-Phenotype (%)” value was 50% and 69%. The “Population Mitotic Cells (%)” value was 70% and 57%, the “Population Normal (%)” value was 95% and 90% and the “Population Pyknosed Nuclei (%)” value was 16% and 17%. The “Population Tubulin-Different-Phenotype (%)” value was 33% and 24% and the “Total Cell Count” value was 276 and 294.

Same assay, conditions: human, 12 h, 10 µM, compound concentration 10 uM
With `Cc1ccc(OCC(O)C(C)NC(C)C)c2c1CCC2.Cl` (stereo unspecified) the “Population Apoptotic (%)” value was 43%, the “Population Fragmented Nuclei (%)” value was 7% and 9% and the “Population Healthy Nuclei (%)” value was 67% and 76%. For the same molecule, the “Population Membrane Permeable-Phenotype (%)” value was 0%, the “Population Mitochondria Different-Phenotype (%)” value was 66% and 79% and the “Population Mitotic Cells (%)” value was 56%. For the same molecule, the “Population Normal (%)” value was 96% and 81%, the “Population Pyknosed Nuclei (%)” value was 25% and 14% and the “Population Tubulin-Different-Phenotype (%)” value was 61% and 59%. The “Total Cell Count” value was 247 and 323. `Cc1cnc(-c2cc(N3CCN(C(=O)CCS(C)(=O)=O)CC3)ncc2Cl)c(C)c1` was tested, and the “Population Apoptotic (%)” value was 42% and 45%, the “Population Fragmented Nuclei (%)” value was 7% and the “Population Healthy Nuclei (%)” value was 82% and 75%. The “Population Hoechst High Intensity Objects (%)” value was 10% and 7%, the “Population Membrane Permeable-Phenotype (%)” value was 0% and the “Population Mitochondria Different-Phenotype (%)” value was 47% and 70%. The “Population Mitotic Cells (%)” value was 57% and 54%, the “Population Normal (%)” value was 89% and 92% and the “Population Pyknosed Nuclei (%)” value was 10% and 17%. For the same molecule, the “Population Tubulin-Different-Phenotype (%)” value was 40% and 39% and the “Total Cell Count” value was 409 and 288.

Same assay, conditions: human, 24 h, 1 µM, compound concentration 1 uM
In the case of `Cc1ccc(OCC(O)C(C)NC(C)C)c2c1CCC2.Cl` (stereo unspecified), the “Population Apoptotic (%)” value is reported as 35% and 28%, the “Population Fragmented Nuclei (%)” value is reported as 6% and 7% and the “Population Healthy Nuclei (%)” value is reported as 80% and 83%. For the same molecule, the “Population Hoechst High Intensity Objects (%)” value was 3% and 4%, the “Population Membrane Permeable-Phenotype (%)” value was 0% and the “Population Mitochondria Different-Phenotype (%)” value was 38% and 45%. For the same molecule, the “Population Mitotic Cells (%)” value was 64% and 71%, the “Population Normal (%)” value was 96% and 95% and the “Population Pyknosed Nuclei (%)” value was 12% and 9%. The “Population Tubulin-Different-Phenotype (%)” value was 25% and 17% and the “Total Cell Count” value was 548 and 444. In the case of `Cc1cnc(-c2cc(N3CCN(C(=O)CCS(C)(=O)=O)CC3)ncc2Cl)c(C)c1`, the “Population Apoptotic (%)” value is reported as 36% and 40%, the “Population Fragmented Nuclei (%)” value is reported as 8% and 7% and the “Population Healthy Nuclei (%)” value is reported as 78% and 83%. The “Population Hoechst High Intensity Objects (%)” value was 2% and 6%, the “Population Membrane Permeable-Phenotype (%)” value was 1% and 0% and the “Population Mitochondria Different-Phenotype (%)” value was 30% and 36%. For the same molecule, the “Population Mitotic Cells (%)” value was 63% and 60%, the “Population Normal (%)” value was 97% and 93% and the “Population Pyknosed Nuclei (%)” value was 12% and 9%. For the same molecule, the “Population Tubulin-Different-Phenotype (%)” value was 21% and 13% and the “Total Cell Count” value was 368 and 413.

Same assay, conditions: human, 24 h, 10 µM, compound concentration 10 uM
With `Cc1ccc(OCC(O)C(C)NC(C)C)c2c1CCC2.Cl` (stereo unspecified) the “Population Apoptotic (%)” value was 46% and 50%, the “Population Fragmented Nuclei (%)” value was 11% and 9% and the “Population Healthy Nuclei (%)” value was 71% and 78%. The “Population Hoechst High Intensity Objects (%)” value was 5% and 11%, the “Population Membrane Permeable-Phenotype (%)” value was 1% and 0% and the “Population Mitochondria Different-Phenotype (%)” value was 53% and 60%. The “Population Mitotic Cells (%)” value was 53% and 50%, the “Population Normal (%)” value was 94% and 88% and the “Population Pyknosed Nuclei (%)” value was 17% and 11%. The “Population Tubulin-Different-Phenotype (%)” value was 47% and the “Total Cell Count” value was 334 and 399. `Cc1cnc(-c2cc(N3CCN(C(=O)CCS(C)(=O)=O)CC3)ncc2Cl)c(C)c1` was tested, and the “Population Apoptotic (%)” value was 33% and 51%, the “Population Fragmented Nuclei (%)” value was 15% and 7% and the “Population Healthy Nuclei (%)” value was 76% and 80%. The “Population Hoechst High Intensity Objects (%)” value was 5%, the “Population Membrane Permeable-Phenotype (%)” value was 0% and the “Population Mitochondria Different-Phenotype (%)” value was 29% and 47%. For the same molecule, the “Population Mitotic Cells (%)” value was 66% and 48%, the “Population Normal (%)” value was 94% and the “Population Pyknosed Nuclei (%)” value was 8% and 12%. For the same molecule, the “Population Tubulin-Different-Phenotype (%)” value was 31% and 22% and the “Total Cell Count” value was 550 and 392.

Same assay, conditions: human, 48 h, 1 µM, compound concentration 1 uM
With `Cc1ccc(OCC(O)C(C)NC(C)C)c2c1CCC2.Cl` (stereo unspecified) the “Population Apoptotic (%)” value was 24% and 26%, the “Population Fragmented Nuclei (%)” value was 12% and 11% and the “Population Healthy Nuclei (%)” value was 79% and 81%. For the same molecule, the “Population Hoechst High Intensity Objects (%)” value was 3% and 1%, the “Population Membrane Permeable-Phenotype (%)” value was 0% and the “Population Mitochondria Different-Phenotype (%)” value was 28% and 27%. For the same molecule, the “Population Mitotic Cells (%)” value was 75% and 73%, the “Population Normal (%)” value was 96% and 98% and the “Population Pyknosed Nuclei (%)” value was 8% and 7%. For the same molecule, the “Population Tubulin-Different-Phenotype (%)” value was 14% and the “Total Cell Count” value was 804 and 660. For `Cc1cnc(-c2cc(N3CCN(C(=O)CCS(C)(=O)=O)CC3)ncc2Cl)c(C)c1`, the “Population Apoptotic (%)” value was 27% and 34%, the “Population Fragmented Nuclei (%)” value was 17% and 14% and the “Population Healthy Nuclei (%)” value was 76% and 78%. For the same molecule, the “Population Hoechst High Intensity Objects (%)” value was 1% and 2%, the “Population Membrane Permeable-Phenotype (%)” value was 1% and 0% and the “Population Mitochondria Different-Phenotype (%)” value was 17% and 22%. The “Population Mitotic Cells (%)” value was 72% and 65%, the “Population Normal (%)” value was 98% and 97% and the “Population Pyknosed Nuclei (%)” value was 6%. The “Population Tubulin-Different-Phenotype (%)” value was 10% and 6% and the “Total Cell Count” value was 718 and 595.

Same assay, conditions: human, 48 h, 10 µM, compound concentration 10 uM
For `Cc1ccc(OCC(O)C(C)NC(C)C)c2c1CCC2.Cl` (stereo unspecified), the “Population Apoptotic (%)” value was 40% and 34%, the “Population Fragmented Nuclei (%)” value was 10% and 11% and the “Population Healthy Nuclei (%)” value was 74% and 80%. The “Population Hoechst High Intensity Objects (%)” value was 5%, the “Population Membrane Permeable-Phenotype (%)” value was 0% and 1% and the “Population Mitochondria Different-Phenotype (%)” value was 48% and 39%. The “Population Mitotic Cells (%)” value was 59% and 66%, the “Population Normal (%)” value was 94% and the “Population Pyknosed Nuclei (%)” value was 14% and 8%. The “Population Tubulin-Different-Phenotype (%)” value was 43% and 41% and the “Total Cell Count” value was 435 and 611. In the case of `Cc1cnc(-c2cc(N3CCN(C(=O)CCS(C)(=O)=O)CC3)ncc2Cl)c(C)c1`, the “Population Apoptotic (%)” value is reported as 25% and 36%, the “Population Fragmented Nuclei (%)” value is reported as 14% and the “Population Healthy Nuclei (%)” value is reported as 78% and 77%. For the same molecule, the “Population Hoechst High Intensity Objects (%)” value was 4% and 3%, the “Population Membrane Permeable-Phenotype (%)” value was 0% and the “Population Mitochondria Different-Phenotype (%)” value was 23% and 32%. For the same molecule, the “Population Mitotic Cells (%)” value was 74% and 63%, the “Population Normal (%)” value was 95% and 96% and the “Population Pyknosed Nuclei (%)” value was 7% and 8%. For the same molecule, the “Population Tubulin-Different-Phenotype (%)” value was 17% and 15% and the “Total Cell Count” value was 753 and 576.
